Measured values reported in ChEMBL document CHEMBL3875209, “Synthesis and biological evaluation of cis-restricted triazole/tetrazole mimics of combretastatin-benzothiazole hybrids as tubulin polymerization inhibitors and apoptosis inducers” (Bioorg Med Chem, 2017).

What was measured:
[1] = Antiproliferative activity against human A549 cells after 48 hrs by MTT assay; format: functional, cell-based; settings: A549, 48 h
In short: (§1)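 MTT assay. Cells seeded in DMEM with 10% FBS and left 24 h at 37 °C in CO2 before compound treatment for 48 h. MTT (5 mg/mL stock) added for 4 h, formazan dissolved in DMSO, absorbance read at 570 nm. IC50 taken as the mean of three independent experiments.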

[2] = Antiproliferative activity against human HepG2 cells after 48 hrs by MTT assay; format: functional, cell-based; settings: HepG2, 48 h; in short: as §1
[3] = Antiproliferative activity against human MCF7 cells after 48 hrs by MTT assay; format: functional, cell-based; settings: MCF7, 48 h; in short: as §1
[4] = Antiproliferative activity against human DU145 cells after 48 hrs by MTT assay; format: functional, cell-based; settings: DU-145, 48 h; in short: as §1
[5] = Antiproliferative activity against human HeLa cells after 48 hrs by MTT assay; format: functional, cell-based; in short: as §1
A549 [6] = assay: Induction of mitochondrial membrane potential loss in human A549 cells assessed as intact mitochondrial membrane at 100 nM after 48 hrs by JC-1 staining based flow cytometry (reference value: 95.9%); format: functional
A549 [7] = assay: Induction of mitochondrial membrane potential loss in human A549 cells at 100 nM after 48 hrs by JC-1 staining based flow cytometry (reference value: 3.8%); format: functional
A549 [8] = assay: Induction of ROS generation in human A549 cells at 100 nM after 48 hrs by DCFDA staining based flow cytometry (reference value: 4.4%); format: functional

COc1cc(-c2nnnn2-c2ccc(-c3nc4ccc(F)cc4s3)cc2)cc(OC)c1OC
IC50 [1]: 2.07 µM
IC50 [2]: 7.95 µM
IC50 [3]: 8.57 µM
IC50 [4]: 4.57 µM
IC50 [5]: 2.23 µM

COc1cc(-c2cn(-c3ccc(-c4nc5cc(OC)c(OC)c(OC)c5s4)cc3C)nn2)cc(OC)c1OC
IC50 [1]: 9.77 µM
IC50 [2]: 18.6 µM
IC50 [3]: 20.8 µM
IC50 [4]: 15.8 µM
IC50 [5]: 11.3 µM

COc1cc(-c2cn(-c3ccc(-c4nc5ccc(F)cc5s4)cc3)nn2)cc(OC)c1OC
IC50 [1]: 1.41 µM
IC50 [2]: 7.76 µM
IC50 [3]: 10.7 µM
IC50 [4]: 8.12 µM
IC50 [5]: 3.46 µM

COc1cc(OC)c2sc(-c3ccc(-n4nnnc4-c4cc(OC)c(OC)c(OC)c4)c(OC)c3)nc2c1
IC50 [1]: 9.24 µM
IC50 [2]: 17 µM
IC50 [3]: 24.7 µM
IC50 [4]: 13.5 µM
IC50 [5]: 11.7 µM

COc1cc(OC)c2sc(-c3ccc(-n4cc(-c5cc(OC)c(OC)c(OC)c5)nn4)cc3)nc2c1
IC50 [1]: 7.61 µM
IC50 [2]: 17.4 µM
IC50 [3]: 19.9 µM
IC50 [4]: 9.33 µM
IC50 [5]: 9.05 µM

COc1cc(OC)c2sc(-c3ccc(-n4cnnc4-c4cc(OC)c(OC)c(OC)c4)c(OC)c3)nc2c1
IC50 [1]: 7.24 µM
IC50 [2]: 9.2 µM
IC50 [3]: 8.57 µM
IC50 [4]: 10.2 µM
IC50 [5]: 6.45 µM

COc1cc(OC)c2sc(-c3ccc(-n4cc(-c5cc(OC)c(OC)c(OC)c5)nn4)c(C)c3)nc2c1
IC50 [1]: 7.76 µM
IC50 [2]: 15.5 µM
IC50 [3]: 18.8 µM
IC50 [4]: 10.2 µM
IC50 [5]: 8.12 µM

COc1ccc2nc(-c3ccc(-n4cc(-c5cc(OC)c(OC)c(OC)c5)nn4)c(OC)c3)sc2c1
IC50 [1]: 10.7 µM
IC50 [2]: 16.4 µM
IC50 [3]: 15.5 µM
IC50 [4]: 18.6 µM
IC50 [5]: 11.1 µM

COc1ccc2nc(-c3ccc(-n4nnnc4-c4cc(OC)c(OC)c(OC)c4)c(C)c3)sc2c1
IC50 [1]: 4.78 µM
IC50 [2]: 10.5 µM
IC50 [3]: 12.6 µM
IC50 [4]: 15.9 µM
IC50 [5]: 11 µM

COc1cc(-c2nncn2-c2ccc(-c3nc4ccc(F)cc4s3)cc2)cc(OC)c1OC
IC50 [1]: 6.58 µM
IC50 [2]: 10.4 µM
IC50 [3]: 12.5 µM
IC50 [4]: 8.21 µM
IC50 [5]: 7 µM

COc1cc(-c2nnnn2-c2ccc(-c3nc4cc(OC)c(OC)c(OC)c4s3)cc2)cc(OC)c1OC
IC50 [1]: 3.54 µM
IC50 [2]: 8.51 µM
IC50 [3]: 8.68 µM
IC50 [4]: 7.24 µM
IC50 [5]: 6.16 µM

COc1ccc2nc(-c3ccc(-n4cnnc4-c4cc(OC)c(OC)c(OC)c4)cc3)sc2c1
IC50 [1]: 7.24 µM
IC50 [2]: 11.6 µM
IC50 [3]: 9.5 µM
IC50 [4]: 11.2 µM
IC50 [5]: 10 µM

COc1cc(OC)c2sc(-c3ccc(-n4cc(-c5cc(OC)c(OC)c(OC)c5)nn4)c(OC)c3)nc2c1
IC50 [1]: 0.24 µM
IC50 [2]: 1.47 µM
IC50 [3]: 4.36 µM
IC50 [4]: 0.41 µM
IC50 [5]: 0.37 µM

COc1ccc2nc(-c3ccc(-n4nnnc4-c4cc(OC)c(OC)c(OC)c4)c(OC)c3)sc2c1
IC50 [1]: 2.25 µM
IC50 [2]: 1.67 µM
IC50 [3]: 3.45 µM
IC50 [4]: 5.67 µM
IC50 [5]: 4.56 µM

COc1cc(-c2nc3cc(OC)c(OC)c(OC)c3s2)ccc1-n1cnnc1-c1cc(OC)c(OC)c(OC)c1
IC50 [1]: 3.46 µM
IC50 [2]: 7.41 µM
IC50 [3]: 10.5 µM
IC50 [4]: 11.5 µM
IC50 [5]: 5.51 µM

COc1cc(-c2nnnn2-c2ccc(-c3nc4ccc(F)cc4s3)cc2C)cc(OC)c1OC
IC50 [1]: 0.24 µM
IC50 [2]: 1.69 µM
IC50 [3]: 3.23 µM
IC50 [4]: 1.14 µM
IC50 [5]: 0.97 µM

COc1ccc2nc(-c3ccc(-n4cnnc4-c4cc(OC)c(OC)c(OC)c4)c(OC)c3)sc2c1
IC50 [1]: 9.06 µM
IC50 [2]: 9.05 µM
IC50 [3]: 14.7 µM
IC50 [4]: 11.6 µM
IC50 [5]: 8.76 µM

COc1cc(-c2nc3ccc(F)cc3s2)ccc1-n1cc(-c2cc(OC)c(OC)c(OC)c2)nn1
IC50 [1]: 6.02 µM
IC50 [2]: 13.9 µM
IC50 [3]: 16.1 µM
IC50 [4]: 14.2 µM
IC50 [5]: 10.1 µM

COc1cc(-c2nc3cc(OC)c(OC)c(OC)c3s2)ccc1-n1cc(-c2cc(OC)c(OC)c(OC)c2)nn1
IC50 [1]: 11 µM
IC50 [2]: 29.9 µM
IC50 [3]: 27.8 µM
IC50 [4]: 15.9 µM
IC50 [5]: 17.8 µM

COc1cc(-c2cn(-c3ccc(-c4nc5ccc(F)cc5s4)cc3C)nn2)cc(OC)c1OC
IC50 [1]: 3.38 µM
IC50 [2]: 8.05 µM
IC50 [3]: 10.8 µM
IC50 [4]: 7.33 µM
IC50 [5]: 6.76 µM

COc1ccc2nc(-c3ccc(-n4cc(-c5cc(OC)c(OC)c(OC)c5)nn4)cc3)sc2c1
IC50 [1]: 6.3 µM
IC50 [2]: 12.4 µM
IC50 [3]: 22.9 µM
IC50 [4]: 12.3 µM
IC50 [5]: 11.5 µM

COc1cc(-c2nncn2-c2ccc(-c3nc4cc(OC)c(OC)c(OC)c4s3)cc2)cc(OC)c1OC
IC50 [1]: 0.091 µM
IC50 [2]: 1.27 µM
IC50 [3]: 3.15 µM
IC50 [4]: 0.46 µM
IC50 [5]: 0.21 µM

COc1cc(OC)c2sc(-c3ccc(-n4nnnc4-c4cc(OC)c(OC)c(OC)c4)c(C)c3)nc2c1
IC50 [1]: 5.38 µM
IC50 [2]: 9.74 µM
IC50 [3]: 17.2 µM
IC50 [4]: 11.7 µM
IC50 [5]: 8.7 µM

COc1ccc2nc(-c3ccc(-n4cc(-c5cc(OC)c(OC)c(OC)c5)nn4)c(C)c3)sc2c1
IC50 [1]: 15.8 µM
IC50 [2]: 20.1 µM
IC50 [3]: 22 µM
IC50 [4]: 18.2 µM
IC50 [5]: 13.1 µM

COc1cc(-c2nc3cc(OC)c(OC)c(OC)c3s2)ccc1-n1nnnc1-c1cc(OC)c(OC)c(OC)c1
IC50 [1]: 3.8 µM
IC50 [2]: 16 µM
IC50 [3]: 16.6 µM
IC50 [4]: 10.8 µM
IC50 [5]: 5.79 µM

COc1cc(-c2nc3ccc(F)cc3s2)ccc1-n1nnnc1-c1cc(OC)c(OC)c(OC)c1
IC50 [1]: 1.38 µM
IC50 [2]: 1.24 µM
IC50 [3]: 1.52 µM
IC50 [4]: 4.77 µM
IC50 [5]: 4.36 µM

COc1cc(-c2nncn2-c2ccc(-c3nc4cc(OC)c(OC)c(OC)c4s3)cc2C)cc(OC)c1OC
IC50 [1]: 0.23 µM
IC50 [2]: 1.25 µM
IC50 [3]: 2.99 µM
IC50 [4]: 0.7 µM
IC50 [5]: 0.21 µM

COc1cc(OC)c2sc(-c3ccc(-n4cnnc4-c4cc(OC)c(OC)c(OC)c4)c(C)c3)nc2c1
IC50 [1]: 0.26 µM
IC50 [2]: 2.54 µM
IC50 [3]: 5.35 µM
IC50 [4]: 1.04 µM
IC50 [5]: 0.93 µM

COc1cc(OC)c2sc(-c3ccc(-n4nnnc4-c4cc(OC)c(OC)c(OC)c4)cc3)nc2c1
IC50 [1]: 7.24 µM
IC50 [2]: 22.4 µM
IC50 [3]: 31.6 µM
IC50 [4]: 19.9 µM
IC50 [5]: 10.2 µM

COc1ccc2nc(-c3ccc(-n4nnnc4-c4cc(OC)c(OC)c(OC)c4)cc3)sc2c1
IC50 [1]: 3.8 µM
IC50 [2]: 9.05 µM
IC50 [3]: 11.2 µM
IC50 [4]: 9.12 µM
IC50 [5]: 6.6 µM

COc1cc(-c2nnnn2-c2ccc(-c3nc4cc(OC)c(OC)c(OC)c4s3)cc2C)cc(OC)c1OC
IC50 [1]: 7.41 µM
IC50 [2]: 23.4 µM
IC50 [3]: 17.5 µM
IC50 [4]: 14.8 µM
IC50 [5]: 9.81 µM

Cc1cc(-c2nc3cc(F)ccc3s2)ccc1N
Activity (A549 [6]): 81.8%
Activity (A549 [7]): 16%
Activity (A549 [8]): 10%

COc1cc(-c2nc3ccc(F)cc3s2)ccc1-n1cnnc1-c1cc(OC)c(OC)c(OC)c1
IC50 [1]: 1.22 µM
IC50 [2]: 2.75 µM
IC50 [3]: 2.49 µM
IC50 [4]: 7.58 µM
IC50 [5]: 2.81 µM

COc1cc(OC)c2sc(-c3ccc(-n4cnnc4-c4cc(OC)c(OC)c(OC)c4)cc3)nc2c1
IC50 [1]: 5.04 µM
IC50 [2]: 9.65 µM
IC50 [3]: 8.21 µM
IC50 [4]: 11.8 µM
IC50 [5]: 4.13 µM

COc1cc(-c2cn(-c3ccc(-c4nc5cc(OC)c(OC)c(OC)c5s4)cc3)nn2)cc(OC)c1OC
IC50 [1]: 8.54 µM
IC50 [2]: 15.5 µM
IC50 [3]: 9.12 µM
IC50 [4]: 14.8 µM
IC50 [5]: 11.5 µM
